Assay results as given in ChEMBL document CHEMBL4382284, “Acrylamide Functional Group Incorporation Improves Drug-like Properties: An Example with EGFR Inhibitors” (ACS Med Chem Lett, 2019).
In brackets after ≈: the same amount, converted by molar mass.

Key:
[1] = Thermodynamic solubility of the compound in pH 7.4 phosphate buffered saline measured after 24 hrs by UV-HPLC analysis; format: physicochemical; conditions: read-out: Therm_solubility
[2] = biological target: Epidermal growth factor receptor (Homo sapiens, UniProt P00533); experiment: Inhibition of human EGFR using poly[Glu:Tyr] (4:1) as substrate measured after 20 mins in presence of [gamma33P]ATP by filter-binding assay
[3] = Thermodynamic solubility of the compound in 1-octanol solution measured after 24 hrs by UV-HPLC analysis; format: physicochemical; conditions: read-out: Therm_solubility
[4] = 1-Octanol-buffer partition coefficient, log D of compound at pH 7.4 after 24 hrs by shake-flask method; format: physicochemical; conditions: for logD at 24 h: 1-octanol/buffer, pH 7.4
Outline: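 Shake-flask partition between 1-octanol and pH 7.4 aqueous solution, mixed at 1/2 (v/v) octanol/aqueous; log D taken at pH 7.4.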

[5] = GSH reactivity in pH 7.4 phosphate buffer assessed as half life measured every 15 mins by HPLC analysis; format: physicochemical; conditions: phosphate buffer with GSH
Outline: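 Half-life measured on incubation with glutathione at pH 7.4 and 37 °C, compound to glutathione 1/10.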

A549 = experiment: Cytotoxicity against human A549 cells after 72 hrs by MTT assay; format: functional, cell-based; conditions: A549, 72 h
[6] = biological target: Voltage-gated inwardly rectifying potassium channel KCNH2 (Homo sapiens, UniProt Q12809); experiment: Inhibition of human ERG
[7] = Cytotoxicity against human FHS cells assessed as reduction in cell viability after 72 hrs by MTT assay
Vero = experiment: Cytotoxicity against African green monkey Vero cells assessed as reduction in cell viability after 72 hrs by MTT assay; format: ADME, cell-based; conditions: Chlorocebus sabaeus

Chain of Epidermal growth factor receptor (P00533 whole entry): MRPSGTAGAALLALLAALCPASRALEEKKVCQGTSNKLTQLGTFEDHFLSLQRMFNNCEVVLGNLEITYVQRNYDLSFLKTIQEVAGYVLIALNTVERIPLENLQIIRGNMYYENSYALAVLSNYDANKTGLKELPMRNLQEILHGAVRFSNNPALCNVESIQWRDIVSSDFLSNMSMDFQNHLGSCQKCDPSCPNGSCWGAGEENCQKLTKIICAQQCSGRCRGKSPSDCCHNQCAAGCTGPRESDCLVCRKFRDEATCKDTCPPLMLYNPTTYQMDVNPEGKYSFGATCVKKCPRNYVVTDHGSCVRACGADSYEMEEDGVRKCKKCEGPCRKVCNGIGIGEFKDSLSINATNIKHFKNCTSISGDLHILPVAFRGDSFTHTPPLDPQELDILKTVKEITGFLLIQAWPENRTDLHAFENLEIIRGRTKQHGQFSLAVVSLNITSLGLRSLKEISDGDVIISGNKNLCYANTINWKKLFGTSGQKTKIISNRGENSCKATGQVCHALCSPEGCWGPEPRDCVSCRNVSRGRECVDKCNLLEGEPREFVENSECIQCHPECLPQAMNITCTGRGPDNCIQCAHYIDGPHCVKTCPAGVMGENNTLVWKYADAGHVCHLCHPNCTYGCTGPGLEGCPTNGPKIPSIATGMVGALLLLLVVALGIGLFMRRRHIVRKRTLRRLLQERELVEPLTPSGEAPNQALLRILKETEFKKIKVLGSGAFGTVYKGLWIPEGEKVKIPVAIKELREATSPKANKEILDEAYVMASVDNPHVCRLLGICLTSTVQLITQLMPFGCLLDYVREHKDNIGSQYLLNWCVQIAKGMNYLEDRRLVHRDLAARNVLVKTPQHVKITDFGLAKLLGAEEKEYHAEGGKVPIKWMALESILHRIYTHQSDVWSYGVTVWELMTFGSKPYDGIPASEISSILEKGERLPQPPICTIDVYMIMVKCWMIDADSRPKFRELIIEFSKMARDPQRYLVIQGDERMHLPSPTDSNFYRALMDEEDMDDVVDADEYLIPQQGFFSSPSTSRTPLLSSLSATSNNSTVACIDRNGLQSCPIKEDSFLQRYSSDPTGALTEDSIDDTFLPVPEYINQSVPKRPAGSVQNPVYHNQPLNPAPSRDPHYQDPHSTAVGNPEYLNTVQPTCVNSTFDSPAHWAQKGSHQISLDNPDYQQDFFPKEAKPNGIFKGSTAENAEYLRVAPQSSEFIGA
Chain of Voltage-gated inwardly rectifying potassium channel KCNH2 (Q12809 whole entry): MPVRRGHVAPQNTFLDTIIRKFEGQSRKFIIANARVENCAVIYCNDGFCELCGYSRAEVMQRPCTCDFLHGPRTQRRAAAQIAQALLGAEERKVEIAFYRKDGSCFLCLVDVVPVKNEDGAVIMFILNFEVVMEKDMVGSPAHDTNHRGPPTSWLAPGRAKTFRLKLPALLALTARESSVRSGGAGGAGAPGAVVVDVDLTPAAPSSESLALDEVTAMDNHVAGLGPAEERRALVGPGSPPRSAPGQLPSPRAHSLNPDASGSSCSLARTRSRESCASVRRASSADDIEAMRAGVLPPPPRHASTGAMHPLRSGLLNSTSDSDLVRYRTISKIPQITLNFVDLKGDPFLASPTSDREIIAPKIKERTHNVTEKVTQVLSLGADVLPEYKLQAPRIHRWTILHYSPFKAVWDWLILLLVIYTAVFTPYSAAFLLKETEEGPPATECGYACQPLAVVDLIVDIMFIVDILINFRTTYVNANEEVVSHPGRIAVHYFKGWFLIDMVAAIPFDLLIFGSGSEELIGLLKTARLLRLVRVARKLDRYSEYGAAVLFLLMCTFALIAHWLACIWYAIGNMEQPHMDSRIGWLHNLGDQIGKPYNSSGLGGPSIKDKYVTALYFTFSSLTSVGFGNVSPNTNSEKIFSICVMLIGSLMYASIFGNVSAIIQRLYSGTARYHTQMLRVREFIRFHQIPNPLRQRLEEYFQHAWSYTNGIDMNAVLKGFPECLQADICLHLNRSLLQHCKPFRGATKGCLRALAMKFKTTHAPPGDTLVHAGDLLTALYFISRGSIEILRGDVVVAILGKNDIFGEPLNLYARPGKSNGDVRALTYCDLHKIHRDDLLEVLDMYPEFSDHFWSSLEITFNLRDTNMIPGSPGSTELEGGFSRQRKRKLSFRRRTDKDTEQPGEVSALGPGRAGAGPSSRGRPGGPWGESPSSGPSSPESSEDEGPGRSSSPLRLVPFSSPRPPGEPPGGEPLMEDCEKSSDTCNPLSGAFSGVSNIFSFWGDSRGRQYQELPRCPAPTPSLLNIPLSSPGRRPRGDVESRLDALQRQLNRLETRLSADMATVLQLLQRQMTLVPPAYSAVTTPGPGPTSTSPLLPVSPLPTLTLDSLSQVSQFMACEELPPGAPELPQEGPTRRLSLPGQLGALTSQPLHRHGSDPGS

Row | solubility thermodynamic at 24 h [1] [µM] | IC50 [2] [nM] | solubility thermodynamic at 24 h [3] [µM] | SMILES | IC50 (A549) [nM] | other results
1 | 630 (≈ 326 µg/mL) | 31.7 | 4470 (≈ 2310 µg/mL) | C=CC(=O)N(c1ccc(Cl)c(Cl)c1)c1ncnc2cc(OC)c(OCCCN3CCOCC3)cc12 | 5720 | logD at 24 h [4]: 3.57; half-life [5]: 17 min
2 | – | 844 | – | C=CC(=O)N(c1cccc(C(F)(F)F)c1)c1ncnc2cc(OC)c(OCCCN3CCOCC3)cc12 | – | –
3 | < 10 | – | 1400 (≈ 626 µg/mL) | COc1cc2ncnc(Nc3ccc(F)c(Cl)c3)c2cc1OCCCN1CCOCC1 [GEFITINIB] | – | logD ([4]; octanol/water, pH 7.4, 24 h): 2.41
4 | – | 499 | – | C=CC(=O)N(c1ccc(F)c(C)c1)c1ncnc2cc(OC)c(OCCCN3CCOCC3)cc12 | – | –
5 | – | 368 | – | C=CC(=O)N(c1ccc(F)c(F)c1)c1ncnc2cc(OC)c(OCCCN3CCOCC3)cc12 | – | –
6 | – | 234 | – | C=CC(=O)N(c1ccc(Cl)cc1F)c1ncnc2cc(OC)c(OCCCN3CCOCC3)cc12 | – | –
7 | – | > 1000 | – | C=CC(=O)N(c1ccc(OC)cc1F)c1ncnc2cc(OC)c(OCCCN3CCOCC3)cc12 | – | –
8 | – | 1 | 4570 (≈ 2120 µg/mL) | COc1cc2ncnc(Nc3ccc(Cl)c(Cl)c3)c2cc1OCCCN1CCOCC1 | 24700 | –
9 | 20 (≈ 9.2 µg/mL) | – | 4540 (≈ 2090 µg/mL) | COc1cc2ncnc(Nc3cccc(Cl)c3F)c2cc1OC(=O)N1CCN(C)C[C@H]1C [AZD-3759] | 28700 | logD at 24 h [4]: 2.84

Further lines, the compound ahead of its results:

Row | SMILES | solubility thermodynamic at 24 h [1] [µM] | IC50 [2] [nM] | solubility thermodynamic at 24 h [3] [µM] | IC50 (A549) [nM] | other results
10 | C=CC(=O)N(c1ccc(F)cc1F)c1ncnc2cc(OC)c(OCCCN3CCOCC3)cc12 | – | 302 | – | – | –
11 | C=CC(=O)N(c1cc(Cl)ccc1F)c1ncnc2cc(OC)c(OCCCN3CCOCC3)cc12 | – | 133 | – | – | –
12 | C=CC(=O)N(c1ccc(F)c(C(F)(F)F)c1)c1ncnc2cc(OC)c(OCCCN3CCOCC3)cc12 | – | > 1000 | – | – | –
13 | COc1cc2ncnc(Nc3cccc(Cl)c3F)c2cc1OCCCN1CCOCC1 | – | – | – | 7510 | –
14 | C=CC(=O)N(c1ccc(F)c(Cl)c1)c1ncnc2cc(OC)c(OCCCN3CCOCC3)cc12 | 1650 (≈ 827 µg/mL) | 65.2 | 4540 to 4940 (≈ 2270 to 2470 µg/mL) | 150 | IC50 [6]: > 10000 nM; inhibition (INH) ([6]; human): 20%; IC50 [7]: > 10000 nM; logD at 24 h [4]: 2.01; half-life [5]: 85.1 min; IC50 (Vero): > 10000 nM
15 | C=CC(=O)N(c1cccc(Cl)c1F)c1ncnc2cc(OC)c(OCCCN3CCOCC3)cc12 | 1200 (≈ 601 µg/mL) | 52.6 | 5600 (≈ 2810 µg/mL) | 450 | logD at 24 h [4]: 2.64; half-life [5]: 49 min
16 | C=CC(=O)N(c1cc(F)c(F)cc1F)c1ncnc2cc(OC)c(OCCCN3CCOCC3)cc12 | – | 500 | – | – | –
17 | C=CC(=O)N(c1cccc(Cl)c1F)c1ncnc2cc(OC)c(OC(=O)N3CCN(C)C[C@H]3C)cc12 | 30 (≈ 15.4 µg/mL) | – | 5020 (≈ 2580 µg/mL) | 6100 | logD at 24 h [4]: 2.46; half-life [5]: 27.5 min
